Experimental data as given in ChEMBL document CHEMBL3102852, “Design, synthesis and cytotoxic activity of novel sulfonylurea derivatives of podophyllotoxin” (Bioorg Med Chem, 2014).

tested on: not listed separately; experiment: Cytotoxicity against multidrug-resistant human KBVIN cells after 72 hrs by sulforhodamine B assay; assay type: functional, cell-based; conditions: not given
Procedure, shortened: (§1)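 Cells seeded at 3-5 × 10^3 per well in RPMI-1640 with 10% FBS containing various sample concentrations, incubated 72 h. Attached cells fixed with cold 50% trichloroacetic acid for 30 min, stained with 0.04% SRB for 30 min, bound dye solubilized in 10 mM Tris-base, absorbance read at 515 nm. Triplicate experiments; KBvin is a vincristine-selected MDR KB subline.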

Structure (SMILES)	IC50 [µM]
COc1cc([C@@H]2c3cc4c(cc3[C@@H](NC(=O)NS(=O)(=O)c3ccccc3)[C@H]3COC(=O)[C@H]23)OCO4)cc(OC)c1O	8.76
COc1ccc(S(=O)(=O)NC(=O)N[C@@H]2c3cc4c(cc3[C@@H](c3cc(OC)c(O)c(OC)c3)[C@H]3C(=O)OC[C@@H]32)OCO4)cc1	8.79
COc1cc([C@@H]2c3cc4c(cc3[C@@H](NC(=O)NS(=O)(=O)c3ccc(C)cc3)[C@H]3COC(=O)[C@H]23)OCO4)cc(OC)c1O	> 20
COc1cc([C@@H]2c3cc4c(cc3[C@@H](NC(=O)NS(=O)(=O)c3ccc(C(C)C)cc3)[C@H]3COC(=O)[C@H]23)OCO4)cc(OC)c1O	8.35
COc1cc([C@@H]2c3cc4c(cc3[C@@H](NC(=O)NS(=O)(=O)c3ccc(F)cc3)[C@H]3COC(=O)[C@H]23)OCO4)cc(OC)c1O	7.92
COc1cc([C@@H]2c3cc4c(cc3[C@@H](NC(=O)NS(=O)(=O)c3ccc(Cl)cc3)[C@H]3COC(=O)[C@H]23)OCO4)cc(OC)c1O	7.95
COc1cc([C@@H]2c3cc4c(cc3[C@@H](NC(=O)NS(=O)(=O)Cc3ccccc3)[C@H]3COC(=O)[C@H]23)OCO4)cc(OC)c1O	14
COc1ccc(S(=O)(=O)NC(=O)N[C@@H]2c3cc4c(cc3[C@@H](c3cc(OC)c(O)c(OC)c3)[C@H]3C(=O)OC[C@@H]32)OCO4)c(OC)c1	8.56
COc1cc([C@@H]2c3cc4c(cc3[C@@H](NC(=O)NS(=O)(=O)c3ccc5ccccc5c3)[C@H]3COC(=O)[C@H]23)OCO4)cc(OC)c1O	8.62
COc1cc([C@@H]2c3cc4c(cc3[C@@H](NC(=O)NS(C)(=O)=O)[C@H]3COC(=O)[C@H]23)OCO4)cc(OC)c1OC	> 20

tested on: KB; experiment: Cytotoxicity against human KB cells after 72 hrs by sulforhodamine B assay; assay type: functional, cell-based; conditions: not given; procedure, shortened: as §1

Structure (SMILES)	IC50 [µM]
COc1cc([C@@H]2c3cc4c(cc3[C@@H](NC(=O)NS(=O)(=O)c3ccccc3)[C@H]3COC(=O)[C@H]23)OCO4)cc(OC)c1O	8.38
COc1ccc(S(=O)(=O)NC(=O)N[C@@H]2c3cc4c(cc3[C@@H](c3cc(OC)c(O)c(OC)c3)[C@H]3C(=O)OC[C@@H]32)OCO4)cc1	9.49
COc1cc([C@@H]2c3cc4c(cc3[C@@H](NC(=O)NS(=O)(=O)c3ccc(C)cc3)[C@H]3COC(=O)[C@H]23)OCO4)cc(OC)c1O	> 20
COc1cc([C@@H]2c3cc4c(cc3[C@@H](NC(=O)NS(=O)(=O)c3ccc(C(C)C)cc3)[C@H]3COC(=O)[C@H]23)OCO4)cc(OC)c1O	9.51
COc1cc([C@@H]2c3cc4c(cc3[C@@H](NC(=O)NS(=O)(=O)c3ccc(F)cc3)[C@H]3COC(=O)[C@H]23)OCO4)cc(OC)c1O	9
COc1cc([C@@H]2c3cc4c(cc3[C@@H](NC(=O)NS(=O)(=O)c3ccc(Cl)cc3)[C@H]3COC(=O)[C@H]23)OCO4)cc(OC)c1O	10.6
COc1cc([C@@H]2c3cc4c(cc3[C@@H](NC(=O)NS(=O)(=O)Cc3ccccc3)[C@H]3COC(=O)[C@H]23)OCO4)cc(OC)c1O	11.8
COc1ccc(S(=O)(=O)NC(=O)N[C@@H]2c3cc4c(cc3[C@@H](c3cc(OC)c(O)c(OC)c3)[C@H]3C(=O)OC[C@@H]32)OCO4)c(OC)c1	8.08
COc1cc([C@@H]2c3cc4c(cc3[C@@H](NC(=O)NS(=O)(=O)c3ccc5ccccc5c3)[C@H]3COC(=O)[C@H]23)OCO4)cc(OC)c1O	9.7
COc1cc([C@@H]2c3cc4c(cc3[C@@H](NC(=O)NS(C)(=O)=O)[C@H]3COC(=O)[C@H]23)OCO4)cc(OC)c1OC	> 20

tested on: A549; experiment: Cytotoxicity against human A549 cells after 72 hrs by sulforhodamine B assay; assay type: functional, cell-based; conditions: A549, 72 h; procedure, shortened: as §1

Structure (SMILES)	IC50 [µM]
COc1cc([C@@H]2c3cc4c(cc3[C@@H](NC(=O)NS(=O)(=O)c3ccccc3)[C@H]3COC(=O)[C@H]23)OCO4)cc(OC)c1O	8.25
COc1ccc(S(=O)(=O)NC(=O)N[C@@H]2c3cc4c(cc3[C@@H](c3cc(OC)c(O)c(OC)c3)[C@H]3C(=O)OC[C@@H]32)OCO4)cc1	7.67
COc1cc([C@@H]2c3cc4c(cc3[C@@H](NC(=O)NS(=O)(=O)c3ccc(C)cc3)[C@H]3COC(=O)[C@H]23)OCO4)cc(OC)c1O	> 20
COc1cc([C@@H]2c3cc4c(cc3[C@@H](NC(=O)NS(=O)(=O)c3ccc(C(C)C)cc3)[C@H]3COC(=O)[C@H]23)OCO4)cc(OC)c1O	7.72
COc1cc([C@@H]2c3cc4c(cc3[C@@H](NC(=O)NS(=O)(=O)c3ccc(F)cc3)[C@H]3COC(=O)[C@H]23)OCO4)cc(OC)c1O	7.82
COc1cc([C@@H]2c3cc4c(cc3[C@@H](NC(=O)NS(=O)(=O)c3ccc(Cl)cc3)[C@H]3COC(=O)[C@H]23)OCO4)cc(OC)c1O	9.03
COc1cc([C@@H]2c3cc4c(cc3[C@@H](NC(=O)NS(=O)(=O)Cc3ccccc3)[C@H]3COC(=O)[C@H]23)OCO4)cc(OC)c1O	8.63
COc1ccc(S(=O)(=O)NC(=O)N[C@@H]2c3cc4c(cc3[C@@H](c3cc(OC)c(O)c(OC)c3)[C@H]3C(=O)OC[C@@H]32)OCO4)c(OC)c1	8
COc1cc([C@@H]2c3cc4c(cc3[C@@H](NC(=O)NS(=O)(=O)c3ccc5ccccc5c3)[C@H]3COC(=O)[C@H]23)OCO4)cc(OC)c1O	8.49
COc1cc([C@@H]2c3cc4c(cc3[C@@H](NC(=O)NS(C)(=O)=O)[C@H]3COC(=O)[C@H]23)OCO4)cc(OC)c1OC	> 20

tested on: DU-145; experiment: Cytotoxicity against human DU145 cells after 72 hrs by sulforhodamine B assay; assay type: functional, cell-based; conditions: DU-145, 72 h; procedure, shortened: as §1

Structure (SMILES)	IC50 [µM]
COc1cc([C@@H]2c3cc4c(cc3[C@@H](NC(=O)NS(=O)(=O)c3ccccc3)[C@H]3COC(=O)[C@H]23)OCO4)cc(OC)c1O	8.1
COc1ccc(S(=O)(=O)NC(=O)N[C@@H]2c3cc4c(cc3[C@@H](c3cc(OC)c(O)c(OC)c3)[C@H]3C(=O)OC[C@@H]32)OCO4)cc1	9.66
COc1cc([C@@H]2c3cc4c(cc3[C@@H](NC(=O)NS(=O)(=O)c3ccc(C)cc3)[C@H]3COC(=O)[C@H]23)OCO4)cc(OC)c1O	> 20
COc1cc([C@@H]2c3cc4c(cc3[C@@H](NC(=O)NS(=O)(=O)c3ccc(C(C)C)cc3)[C@H]3COC(=O)[C@H]23)OCO4)cc(OC)c1O	9.32
COc1cc([C@@H]2c3cc4c(cc3[C@@H](NC(=O)NS(=O)(=O)c3ccc(F)cc3)[C@H]3COC(=O)[C@H]23)OCO4)cc(OC)c1O	9.61
COc1cc([C@@H]2c3cc4c(cc3[C@@H](NC(=O)NS(=O)(=O)c3ccc(Cl)cc3)[C@H]3COC(=O)[C@H]23)OCO4)cc(OC)c1O	11.5
COc1cc([C@@H]2c3cc4c(cc3[C@@H](NC(=O)NS(=O)(=O)Cc3ccccc3)[C@H]3COC(=O)[C@H]23)OCO4)cc(OC)c1O	11.2
COc1ccc(S(=O)(=O)NC(=O)N[C@@H]2c3cc4c(cc3[C@@H](c3cc(OC)c(O)c(OC)c3)[C@H]3C(=O)OC[C@@H]32)OCO4)c(OC)c1	8.51
COc1cc([C@@H]2c3cc4c(cc3[C@@H](NC(=O)NS(=O)(=O)c3ccc5ccccc5c3)[C@H]3COC(=O)[C@H]23)OCO4)cc(OC)c1O	10.5
COc1cc([C@@H]2c3cc4c(cc3[C@@H](NC(=O)NS(C)(=O)=O)[C@H]3COC(=O)[C@H]23)OCO4)cc(OC)c1OC	> 20
